{"data": "Published values gathered from unrelated publications", "matrix": "plasma", "note": "Protocols differ between the studies behind these lines."}
{"Compound": "NS(=O)(=O)OC[C@@H]1C[C@@H](n2ccc3c(N[C@H]4CCc5ccccc54)ncnc32)C[C@@H]1O", "test system": "human", "setting": "intravenous, 15 mg/m², patients", "measurement": "AUC(0-t)", "value": "780 ng·h/mL"}
{"Compound": "CC(C)n1c(Nc2cccnc2)nc2cnc(Nc3ccc(N4CCN(C)CC4)cc3)nc21", "test system": "male human", "setting": "oral, 150 mg", "measurement": "AUC(0-inf)", "value": "1390 ng·h/mL"}
{"Compound": "CN1CC[C@@H](c2c(O)cc(O)c3c(=O)cc(-c4ccc(C(F)(F)F)cc4Cl)oc23)[C@@H]1CO", "test system": "human", "setting": "oral, 50 mg, patients", "measurement": "AUC(0-t)", "value": "1430 ng·h/mL"}
{"Compound": "Cl.[2H]C([2H])([2H])CC(=O)c1cnc(NC(=O)C2CC2)cc1Nc1cccc(-c2ncn(C([2H])([2H])[2H])n2)c1OC", "test system": "human", "setting": "oral, 20 mg, multiple doses, once daily, steady state", "measurement": "AUC", "value": "1100 ng·h/mL"}
{"Compound": "Cn1cc(Nc2nc(N)nc(-c3cccc(-n4ccc5cc(C6CC6)cc(F)c5c4=O)c3CO)n2)cn1", "test system": "human", "setting": "oral, 900 mg, single dose, fasted, suspension", "measurement": "AUC(0-t)", "value": "64100 ng·h/mL"}
{"Compound": "NC(=S)NN=Cc1ncccc1N", "test system": "human", "setting": "oral, 150 mg", "measurement": "AUC(0-t)", "value": "990 ng·h/mL"}
{"Compound": "COc1ccc([C@@H](O)c2cc(-c3ncnc4cc(N5CCOCC5)ccc34)c(F)cc2Cl)nn1", "test system": "human", "setting": "oral, 200 mg, single dose, patients", "measurement": "AUC(0-t)", "value": "6790 ng·h/mL"}
{"Compound": "CC(=O)N[C@H]1CC[C@H](NC(=O)CN2CCN(c3nncc(-c4ccc(C)cc4)n3)CC2)CC1", "test system": "female human", "setting": "oral, 100 mg, single dose, fasted, healthy volunteers", "measurement": "AUC(0-inf)", "value": "6500 ng·h/mL"}
{"Compound": "C[C@H](O)C(=O)C1=Nc2c(nc(N)[nH]c2=O)NC1", "test system": "human", "setting": "oral, 20 mg/kg, single dose, healthy volunteers", "measurement": "AUC(0-t)", "value": "5.29 ng·h/mL"}
{"Compound": "CC[C@H](C)CCCCC(=O)N[C@@H](CCN)C(=O)N[C@H](C(=O)N[C@@H](CCN)C(=O)N[C@H]1CCNC(=O)[C@H]([C@@H](C)O)NC(=O)[C@H](CCN)NC(=O)[C@H](CCN)NC(=O)[C@H](CC(C)C)NC(=O)[C@@H](Cc2ccccc2)NC(=O)[C@H](CCN)NC1=O)[C@@H](C)O", "test system": "human", "setting": "intravenous, 0.75 mg/kg, single dose, infusion", "measurement": "AUC(0-inf)", "value": "20500 ng·h/mL"}
{"Compound": "CNC(=O)n1ccc2cc(Oc3ccnc(NC(=O)c4ccc(C5CCN(CCO)CC5)cc4)c3)c(OCCOC)cc21", "test system": "human", "setting": "oral, 35 mg, single dose, healthy volunteers", "measurement": "AUC(0-inf)", "value": "93.4 ng·h/mL"}
{"Compound": "Cc1ccc(C(=O)Nc2ccc(CN3CCN(C)CC3)c(C(F)(F)F)c2)cc1C#Cc1cnc2[nH]ncc2c1", "test system": "human", "setting": "oral, 20 mg, single dose, healthy volunteers", "measurement": "AUC(0-t)", "value": "105 ng·h/mL"}
